Only some compounds are listed: those with a hit (about 3.6% of all), similar ones and a draw of the others.
Wnt act – Wnt/beta-catenin pathway activators, primary screen, cell-based, plate reader, single point; Wnt/beta-catenin reporter cell assay, activator; activation, % at 9.35 µM; hit rate 1.2% among 300,000; AID 743398, 2014; in the data active = activation above about 30%, passing the limit was not always enough; inconclusive = no clear call, values can overlap the other calls;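 note: 0% = neutral control wells and 100% = positive control wells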
SR-BI uptake up – activators of SR-BI mediated DiI-HDL uptake, primary screen, ldlA[mSR-BI] CHO cells, DiI fluorescence | 3 h; 100 = double the neutral-control signal | activation, % at 12.5 µM | hit rate 0.096% among 320,000 | AID 504775, 2011;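 active = mean replicate activation of at least 60% and every replicate at or above 60%; inconclusive = mean or all-replicate condition met, but not both; inactive = mean below 60% and not all replicates reaching 60%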;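 note: 0% = median plate neutral-control signal and 100% = twice that signal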
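Material: SR-BI-overexpressing, LDLR-lacking CHO cells; schedule: compound exposure 3 h, 37 °C; reagent: DiI-labelled HDL at 10 µg/mL final; technique: bottom-read fluorescence, 550/595 nm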
MITF TRPM1 HTS – activators of MITF-driven TRPM1 promoter reporter, primary screen, cell-based, SK-MEL-5, luciferase, single point | SK-MEL-5 TRPM1-promoter luciferase, 24 h; % of positive control, neutral wells = 0 | activation, % at 12.5 µM | hit rate 0.75% among 300,000 | AID 588334, 2011;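 active = mean activation of at least 80% with every replicate also reaching 80%; inconclusive = mean reaches 80% but some replicate falls short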;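 note: 0% = neutral control wells and 100% = parthenolide positive control wells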
HSF-1 act – HSF-1 activators, primary screen, NIH3T3-HGL cells, MG132 stress, luminescence, single point; NIH3T3-HGL HSF-1 luciferase reporter, 8 h; 100% = twice DMSO control signal; activation, % at 9 µM; AID 504408, 2011; hit rate 1.7% among 300,000;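 active = mean replicate activation of at least 50% with a set share of replicates each reaching 50%; inconclusive = only one of those two conditions met; inactive = mean below 50% and too few replicates reaching it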;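 note: 0% = median of the neutral control wells and 100% = twice that signal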
SR-BI HDL uptake – inhibitors of SR-BI mediated HDL lipid uptake, primary screen, ldlA[mSR-BI] cells, fluorescence, single point | ldlA[mSR-BI] CHO cells, DiI-HDL uptake fluorescence, 3 h | inhibition, % at 12.5 µM | hit rate 0.96% among 320,000 | Scavenger receptor class B member 1 (Mus musculus), Q61009;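 active = mean replicate inhibition of at least 70% and a set share of replicates each scoring 70 or more; inconclusive = meets just one of the two criteria; inactive = fails both criteria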;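 note: 0% = median of neutral control wells and 100% = median of positive control wells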
Target sequence (Q61009 whole entry, looked up): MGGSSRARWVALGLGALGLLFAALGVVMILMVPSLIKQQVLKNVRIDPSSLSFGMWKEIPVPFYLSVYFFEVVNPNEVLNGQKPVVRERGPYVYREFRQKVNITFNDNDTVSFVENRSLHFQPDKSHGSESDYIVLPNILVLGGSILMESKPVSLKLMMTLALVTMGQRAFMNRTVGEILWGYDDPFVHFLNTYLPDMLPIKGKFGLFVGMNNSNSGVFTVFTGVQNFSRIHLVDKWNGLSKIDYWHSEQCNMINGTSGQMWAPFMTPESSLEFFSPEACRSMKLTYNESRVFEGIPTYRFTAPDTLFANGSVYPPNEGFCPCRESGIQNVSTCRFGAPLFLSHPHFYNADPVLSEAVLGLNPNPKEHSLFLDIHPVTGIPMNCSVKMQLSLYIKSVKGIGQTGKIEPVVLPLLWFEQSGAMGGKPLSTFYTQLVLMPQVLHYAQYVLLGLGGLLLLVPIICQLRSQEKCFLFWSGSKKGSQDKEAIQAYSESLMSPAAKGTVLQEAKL
Starred values were filed as active, the others as inactive; u = inconclusive; x = no result given.

SMILES | Wnt act | SR-BI uptake up | MITF TRPM1 HTS | HSF-1 act | SR-BI HDL uptake
Cc1ccc(-c2nc(Nc3cccc(O)c3)c3ccccc3n2)cc1 | 1 | -69 | 7 | -5 | 69
C/C(=N\N=c1/sc2ccccc2n1C)c1ccc(N2CCOCC2)cc1 | x | -10 | -10 | 66* | 10
COc1ccc(OC)c(NC(=O)Cc2csc(NC(=O)Nc3ccccc3OC)n2)c1 | -2 | -76 | 8 | 12 | 76*
Clc1ccc(-c2nnc(CCc3ccccc3)o2)c(Cl)c1 | 20 | 11 | u | 69* | -11
COc1ccc(N=Cc2nc(-c3ccco3)oc2O)cc1 | x | -4 | 99* | 38 | 4
Cc1cc(/C=N/NC(N)=S)c(C)n1-c1ccc(Cl)c(Cl)c1 | 4 | -81 | -29 | 1 | 81*
CCCc1nc2c3ccccc3ccn2c1CC1CCCCC1 | 5 | x | x | x | x
CC1=CC(=O)C(C(C)C)=C/C1=N/OS(=O)(=O)c1ccccc1 | 5 | -80 | x | 83* | 80*
COc1cc(C(=O)N2CCN(c3cccc(C(F)(F)F)c3)CC2)ccc1OCC(=O)N1CCOCC1 | -1 | 1 | 0 | x | -1
Cc1ccccc1NC(=O)c1nnn(-c2ccc3c(c2)OCCO3)c1N | 36* | -43 | 86* | 35 | 43
O=C(O)c1ccccc1Nc1ccc([N+](=O)[O-])cc1C(=O)O | 2 | 19 | x | -8 | -19
Cc1cc(C)cc(Cn2cc(CN3CC(N(C)C)CS3(=O)=O)nn2)c1 (stereo not given) | 0 | x | x | x | x
CCOC(=O)c1c(NC(=O)Cn2cnc([N+](=O)[O-])n2)sc2c1CCCC2 | -2 | -42 | -6 | 10 | 42
On1onc2c3cc(-c4ccccc4)nc3ccc21 | 39* | -54 | -14 | x | 54
Cc1ccccc1-c1nc(-c2cccnc2)no1 | 48* | -15 | x | 43 | 15
Oc1ccc(-c2nc(-c3ccc(O)c(O)c3)cs2)cc1 | x | -18 | x | 37 | 18
OC12CCCCC1C(c1ccc3c(c1)OCO3)N(Cc1cccc(F)c1)CC2 (stereo not given) | 0 | 13 | -1 | 30 | -13
CC(=O)Nc1ccc2c(c1)C(=Nc1cccc(C)c1)c1ccccc1-2 | 34* | -6 | 8 | x | 6
O=C(Nc1ccc(Cl)cc1)Nc1ccccc1Sc1ncc([N+](=O)[O-])s1 | 33* | -30 | -49 | 36 | 30
Cc1ccc(C(=O)N/N=C\c2ccc(-c3ccc([N+](=O)[O-])cc3)o2)cn1 | 5 | x | 4 | 6 | x
COc1cc(NC(=S)N2CCCC2)cc(OC)c1 | 4 | 20 | -2 | x | -20
CCOC(=O)C1=CN(CC)S(=O)(=O)NC1c1cccc(OC)c1 (stereo not given) | -1 | 1 | 4 | x | -1
O=C(NCc1ccncc1)[C@@H]1CCCN1C(=O)[C@H]1CCCN1C(=O)c1ccccc1 | -2 | x | x | x | x
Cc1cccc(/C(N)=N/OC(=O)c2ccc3c(c2)OCO3)c1 | x | 19 | 41 | -18 | -19
COC(=O)c1c(NC(=O)Cc2ccccc2)sc(C)c1C | x | -24 | 3 | 5 | 24
SMILES | Wnt act | SR-BI uptake up | MITF TRPM1 HTS | HSF-1 act | SR-BI HDL uptake
Cc1ccc(C(=O)OCc2cc(=O)n3c(C)csc3n2)s1 | 3 | -6 | 54 | x | 6
O=C(NCCc1ccc(Cl)cc1)c1ccc2c(c1)OCO2 | 37* | 14 | 46 | 99* | -14
N/C(=N\OC(=O)c1ccco1)c1cccnc1 | 38* | 24 | 32 | 14 | -24
NC(=O)c1ccc(-c2ccc(N3C(c4ccsc4)=Cc4ccc(F)cc4C3CC(=O)c3ccco3)cc2)cc1 (stereo not given) | -3 | x | x | x | x
CCCC(=O)Nc1nc(C)c(-c2csc(Nc3cc(OC)ccc3OC)n2)s1 | -7 | -94 | -7 | 0 | 94*
COc1ccccc1C(=O)Nc1ccc(NC(=O)c2ccco2)cn1 | 18 | x | 92* | 23 | x
CCOC(=O)C1=C(C)N=c2s/c(=C/c3ccc(OCC(=O)O)c(OC)c3)c(=O)n2C1c1ccc(Cl)cc1 (stereo not given) | 0 | x | x | 21 | x

Screening results (PubChem BioAssay)
